The record followed here is ChEMBL document CHEMBL3616402, “A novel series of indazole-/indole-based glucagon receptor antagonists” (Bioorg Med Chem Lett, 2015).

Calls of active or inactive are those of the source. The rule behind the calls is not given here.

A word on the IC50: it is the midpoint of a concentration-inhibition curve. As usually defined, the half-life is how long it takes for the measured level to halve. Broadly, the bioavailability is dose-corrected exposure relative to a reference, in per cent. High values mean much systemic uptake, low ones little systemic uptake.

The target in data set [1] is T1, Glucagon receptor (Homo sapiens, UniProt P47871). The experiment in a line: Displacement of [125I]glucagon from human glucagon receptor expressed in CHO cell membranes. The procedure, abridged:
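Binding: displacement of [125I]glucagon from human GCGR in membranes prepared from a CHO cell line stably expressing hGCGR; IC50 reported in nM.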

Data set [2] has as its target T1, Glucagon receptor. Briefly: Antagonist activity against human glucagon receptor expressed in CHO cells assessed as reduction in glucagon-induced cAMP production. It is filed as functional, cell-based.
For data set [3], the target named is T2, Gastric inhibitory polypeptide receptor (Homo sapiens, UniProt P48546).
T2 sequence (P48546 whole entry): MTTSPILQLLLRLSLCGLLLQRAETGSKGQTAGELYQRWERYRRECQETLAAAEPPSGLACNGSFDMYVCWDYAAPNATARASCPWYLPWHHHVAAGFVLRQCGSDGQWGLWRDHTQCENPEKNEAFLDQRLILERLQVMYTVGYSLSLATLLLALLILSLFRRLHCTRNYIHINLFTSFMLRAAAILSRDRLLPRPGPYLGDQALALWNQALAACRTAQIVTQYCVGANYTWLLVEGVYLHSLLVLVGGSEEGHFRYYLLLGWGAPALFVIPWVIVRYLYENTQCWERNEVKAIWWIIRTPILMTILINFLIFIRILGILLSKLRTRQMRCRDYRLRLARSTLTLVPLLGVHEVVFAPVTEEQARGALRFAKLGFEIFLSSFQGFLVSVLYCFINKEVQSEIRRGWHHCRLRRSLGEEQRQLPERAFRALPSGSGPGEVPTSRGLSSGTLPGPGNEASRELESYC
The experiment in a line: Antagonist activity against human glucose dependent insulinotropic peptide receptor by cAMP accumulation assay. It is filed as functional. Summed up: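 Selectivity counter-screen: cAMP production measured in CHO cells expressing human GIPR; IC50 (potency) determined.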
On the technique in general: Changes in cAMP serve as a functional read-out for many G protein-coupled receptors.

Another data set is filed under the species Homo sapiens. Briefly: Selectivity index, ratio of IC50 for human glucose dependent insulinotropic peptide receptor to IC50 for human glucagon receptor.
Data set [4] can be described thus: Plasma clearance in Wistar rat at 0.5 mg/kg, iv or 2 mg/kg, po. The format is ADME, organism-based. Summed up: (§1)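 Wistar rats given 0.5 mg/kg iv and 2 mg/kg po; plasma concentration–time profiles used to derive plasma clearance, steady-state volume of distribution, half-life and dose-normalized AUC (µM·h·kg/mg).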
Data set [5] in a line: Volume of distribution at steady state in Wistar rat at 0.5 mg/kg, iv or 2 mg/kg, po. The settings on record: in vivo, read-out: Vdss. It is filed as ADME, organism-based. Summed up:
as §1

Data set [6] is described as follows: Half life in Wistar rat at 0.5 mg/kg, iv or 2 mg/kg, po. It is filed as ADME, organism-based. The settings on record: in vivo. Summed up:
as §1

A further data set concerns Rattus norvegicus. The experiment in a line: Dose normalized AUC in Wistar rat at 0.5 mg/kg, iv or 2 mg/kg, po. The format is ADME, organism-based. The settings on record: in vivo. Summed up: as §1
A short description of data set [7]: Oral bio availability in Wistar rat 2 mg/kg. It is filed as ADME, organism-based. The settings on record: in vivo. The procedure, abridged:
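Oral bioavailability from Wistar rats dosed 2 mg/kg po with 0.5 mg/kg iv reference dose; F (%) from plasma exposure.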

Data set [8] deals with Mus musculus. Briefly: Reduction in glucagon-induced glucose excursion in glucagon receptor humanized mouse model of acute glucagon challenge model at 1 to 10 mg/kg, po dosed 1 hr before glucagon challenge. The format is functional, organism-based. The procedure, abridged: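 hGCGR-humanized mice given compound orally at 1, 3 or 10 mg/kg one hour prior to IP glucagon (15 µg/kg); blood glucose followed as change from time 0.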

Data set [9] can be described thus: Drug level in glucagon-induced glucose excursion in glucagon receptor humanized mouse model of acute glucagon challenge model at 1 mg/kg, po dosed 1 hr before glucagon challenge and measured after 60 mins post dose. The settings on record: in vivo, read-out: Drug uptake. The format is ADME, organism-based. Summed up:
(§2)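 Glucagon-receptor-humanized (hGCGR) mice dosed orally at 1, 3 or 10 mg/kg one hour before IP glucagon challenge (15 µg/kg); drug level measured at 60 min.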

The nature of data set [10]: Drug level in glucagon-induced glucose excursion in glucagon receptor humanized mouse model of acute glucagon challenge model at 3 mg/kg, po dosed 1 hr before glucagon challenge and measured after 60 mins post dose. The settings on record: in vivo, read-out: Drug uptake. It is filed as ADME, organism-based. Summed up:
as §2

The nature of data set [11]: Drug level in glucagon-induced glucose excursion in glucagon receptor humanized mouse model of acute glucagon challenge model at 10 mg/kg, po dosed 1 hr before glucagon challenge and measured after 60 mins post dose. The settings on record: in vivo, read-out: Drug uptake. It is filed as ADME, organism-based. Summed up:
as §2

Data set [12] has as its system Mus musculus. Briefly: Reduction in blood glucose levels in glucagon receptor humanized ob/ob mouse acute model at 3 mg/kg, po after 1 to 6 hrs. It is filed as functional, organism-based. The procedure, abridged:
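hGCGR ob/ob mice (N = 10–12 per group) dosed orally at 3 mg/kg at 0 h with food removed at 0 h; ambient blood glucose monitored over 6 h versus vehicle control, significance at each time point.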

A short description of data set [13]: Drug level in glucagon receptor humanized ob/ob mouse acute model at 3 mg/kg, po after 1 hrs. The settings on record: in vivo, read-out: Drug uptake. It is filed as ADME, organism-based.
Data set [14] in a line: Drug level in glucagon receptor humanized ob/ob mouse acute model at 3 mg/kg, po after 3 hrs. The format is ADME, organism-based. The settings on record: in vivo, read-out: Drug uptake.

T1 sequence (P47871 whole entry): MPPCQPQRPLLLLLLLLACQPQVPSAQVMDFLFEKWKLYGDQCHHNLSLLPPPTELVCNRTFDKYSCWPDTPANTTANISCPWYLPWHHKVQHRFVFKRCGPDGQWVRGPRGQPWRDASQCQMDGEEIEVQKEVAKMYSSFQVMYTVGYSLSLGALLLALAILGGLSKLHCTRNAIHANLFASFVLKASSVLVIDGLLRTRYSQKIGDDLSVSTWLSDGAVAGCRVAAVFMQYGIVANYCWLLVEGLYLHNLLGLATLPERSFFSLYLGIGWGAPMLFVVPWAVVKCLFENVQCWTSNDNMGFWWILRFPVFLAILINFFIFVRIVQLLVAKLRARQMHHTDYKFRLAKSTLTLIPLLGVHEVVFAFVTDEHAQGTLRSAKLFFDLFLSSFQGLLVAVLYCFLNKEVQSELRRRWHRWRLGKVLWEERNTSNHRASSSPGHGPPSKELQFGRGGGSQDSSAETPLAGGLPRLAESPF

Turning to `CCCCC(c1ccc(C(=O)NCCC(=O)O)cc1)n1nc(-c2cc(C(F)(F)F)ccc2OC)c2ccc(-c3ccc(C)cc3)cc21` (stereo unspecified), the IC50 on Glucagon receptor [1] worked out at 2.6 nM; at Glucagon receptor [2] it was 6.6 nM; in data set [3], 1000 nM. Further, in the data set listed under Homo sapiens, the Ratio IC50 amounted to 150. Moreover, in data set [4], the clearance came to 3.9 mL/min/kg. Also, the Vd in [5] was 1 L/kg. In data set [6], this compound gave a half-life of 4 h. In the data set with Rattus norvegicus, this compound came in with an AUC/dose of 1.2 µM·kg·h/mg. In data set [7], this compound came in with a bioavailability of 17%.
For the compound `COc1ccc(C(F)(F)F)cc1-c1nn(C(C)c2ccc(C(=O)NCCC(=O)O)cc2)c2cc(-c3ccc(C)cc3)ccc12` (stereo unspecified), the IC50 at Glucagon receptor [1] worked out at 2.6 nM; at Glucagon receptor [2], 7.6 nM; in [3], 1300 nM. For the same compound, the Ratio IC50 in the data set filed under Homo sapiens was found to be 170. The clearance in data set [4] amounted to 6.3 mL/min/kg. In addition, the Vd in [5] worked out at 0.65 L/kg. Besides, the half-life in [6] was 1.5 h. The AUC/dose in the data set on Rattus norvegicus came out at 2 µM·kg·h/mg. The compound also yielded a bioavailability in data set [7] of 44%. The inhibition result with Mus musculus [8] and in the data set on Mus musculus [12] was “Active” throughout. The concentration at 1 h in [9] was found to be 180 nM; in data set [10], 500 nM; in data set [11], 2540 nM; in data set [13], 400 nM. For the same compound, in [14], the concentration at 3 h is 280 nM.
For the compound `CCCCC(c1ccc(C(=O)NCCC(=O)O)cc1)n1nc(-c2cc(C(F)(F)F)ccc2OC)c2ccc(-c3ccc(OC)cc3)cc21` (stereo unspecified), the IC50 at Glucagon receptor [1] is 1.9 nM; at Glucagon receptor [2], 14 nM; in data set [3], 1100 nM. For the same compound, the Ratio IC50 in the data set filed under Homo sapiens is 79. This compound displayed a clearance in data set [4] of 1.7 mL/min/kg. The Vd in data set [5] is 0.67 L/kg. The same compound had a half-life in [6] of 6.4 h. The AUC/dose with Rattus norvegicus was 4 µM·kg·h/mg. The same compound gave a bioavailability in data set [7] of 27%.
Turning to `CCCC(c1ccc(C(=O)NCCC(=O)O)cc1)n1nc(-c2cc(C(F)(F)F)ccc2OC)c2ccc(-c3ccc(OC(F)(F)F)cc3)cc21` (stereo unspecified), the IC50 at Glucagon receptor [1] worked out at 1 nM; on Glucagon receptor [2], 5.6 nM; in data set [3], 1400 nM. Moreover, in the data set filed under Homo sapiens, the Ratio IC50 came out at 250. In data set [4], this compound displayed a clearance of 2.2 mL/min/kg. Besides, the Vd in data set [5] is 1.3 L/kg. For the same compound, the half-life in [6] is 9.7 h. This compound also registered an AUC/dose in the data set with Rattus norvegicus of 2 µM·kg·h/mg. Moreover, the bioavailability in data set [7] is 19%.
On to `CCCCC(c1ccc(C(=O)NCCC(=O)O)cc1)n1nc(-c2cc(C(F)(F)F)ccc2OC)c2ccc(-c3ccc(OC(F)(F)F)cc3)cc21` (stereo unspecified), for which the IC50 on Glucagon receptor [1] is 0.8 nM; on Glucagon receptor [2], 8 nM; in data set [3], 750 nM. The Ratio IC50 in the data set filed under Homo sapiens was found to be 94. The clearance in data set [4] amounted to 7.5 mL/min/kg. In addition, in [5], the Vd came out at 0.72 L/kg. This compound also gave a half-life in data set [6] of 4.7 h. This compound displayed an AUC/dose in the data set on Rattus norvegicus of 0.3 µM·kg·h/mg. The bioavailability in data set [7] stood at 9%.
Consider `CC(c1ccc(C(=O)NCCC(=O)O)cc1)n1nc(-c2cc(F)cc(F)c2F)c2ccc(-c3ccc(OC(F)(F)F)cc3)cc21` (stereo unspecified), for which the IC50 on Glucagon receptor [1] worked out at 7 nM; on Glucagon receptor [2], 52 nM.
On to `COc1ccc(C(F)(F)F)cc1-c1nn(C(c2ccc(C(=O)NCCC(=O)O)cc2)C(C)C)c2cc(-c3ccc(C)cc3)ccc12` (stereo unspecified), for which the IC50 on Glucagon receptor [1] was 4 nM; on Glucagon receptor [2], 69 nM.
